pIC50: −log10 of the molar value. Blank lines part the entries; values can stand above or below the compound they belong to.
Assays:
[1] = system: BJ; test: Cytotoxicity against human BJ cells after 72 hrs by MTT assay; format: ADME, cell-based
[2] = system: MCF7; test: Cytotoxicity against human MCF7 cells after 72 hrs by Calcein AM assay; format: ADME, cell-based; conditions: MCF7, 72 h
[3] = system: Triticum aestivum; test: Cytokinin activity in wheat leaf assessed as stimulation of retention of chlorophyll in excised leaves at 0.1 mM relative to 6-benzylaminopurine; format: functional
[4] = system: Nicotiana tabacum; test: Cytokinin activity in tobacco callus assessed as stimulation of callus growth at 100 uM relative to 6-benzylaminopurine; format: functional
Summary of the method: (§1)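 Compounds dissolved in DMSO, diluted with water to 5 × 10^-2 M stock, then diluted in medium to 10^-8 to 10^-4 M. Final DMSO ≤0.2%; solvent control 0.2% DMSO. Readout was cytokinin-dependent tobacco callus growth. Activity is expressed relative to 10^-6 M BAP (=100%) at each compound's optimal concentration. Five replicates per concentration; whole test run at least twice.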

[5] = system: K562; test: Cytotoxicity against human K562 cells after 72 hrs by Calcein AM assay; format: ADME, cell-based; conditions: K562, 72 h
[6] = system: Amaranthus; test: Cytokinin activity in cotyledons assessed as dark induction of betacyanin synthesis at 100 uM relative to 6-benzylaminopurine; format: functional
[7] = system: Nicotiana tabacum; test: Cytokinin activity in tobacco callus assessed as stimulation of callus growth at 1 uM relative to 6-benzylaminopurine; format: functional
[8] = system: Nicotiana tabacum; test: Cytokinin activity in tobacco callus assessed as stimulation of callus growth at 10 uM relative to 6-benzylaminopurine; format: functional; summary of the method: as §1
[9] = Stability assessed as compound peak area at pH 7 after 24 hrs by HPLC-PDA method; format: physicochemical; conditions: read-out: Stability
Summary of the method: (§2)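 10^-2 M methanol solution diluted to 10^-4 M in McIlvaine buffer at pH 3, 4, 5, 6 or 7, then incubated at 25 °C. Direct injection onto reversed-phase C18 after 1 h and again after 24 h. Methanol/15 mM formic acid (pH 4, ammonium) gradient at 0.3 mL/min, PDA at 270 nm. Parent and released free base (m-topolin) reported as peak area %.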

[10] = Stability assessed as free base release at pH 3 after 24 hr by HPLC-PDA method; format: physicochemical; conditions: pH 3, 24 h; summary of the method: as §2
[11] = Stability assessed as free base release at pH 7 after 24 hr by HPLC-PDA method; format: physicochemical; conditions: pH 7, 24 h; summary of the method: as §2
[12] = Stability assessed as free base release at pH 3 after 1 hr by HPLC-PDA method; format: physicochemical; conditions: pH 3, 1 h; summary of the method: as §2
[13] = Stability assessed as free base release at pH 5 after 1 hr by HPLC-PDA method; format: physicochemical; conditions: pH 5, 1 h; summary of the method: as §2
[14] = Stability assessed as free base release at pH 4 after 24 hr by HPLC-PDA method; format: physicochemical; conditions: pH 4, 24 h; summary of the method: as §2
[15] = Stability assessed as free base release at pH 5 after 24 hr by HPLC-PDA method; format: physicochemical; conditions: pH 5, 24 h; summary of the method: as §2
[16] = Stability assessed as free base release at pH 4 after 1 hr by HPLC-PDA method; format: physicochemical; conditions: pH 4, 1 h; summary of the method: as §2
[17] = Stability assessed as compound peak area at pH 3 after 1 hr by HPLC-PDA method; format: physicochemical; conditions: read-out: Stability; summary of the method: as §2
[18] = Stability assessed as compound peak area at pH 4 after 24 hrs by HPLC-PDA method; format: physicochemical; conditions: read-out: Stability; summary of the method: as §2
[19] = Stability assessed as free base release at pH 7 after 1 hr by HPLC-PDA method; format: physicochemical; conditions: pH 7, 1 h; summary of the method: as §2
[20] = Stability assessed as compound peak area at pH 6 after 1 hr by HPLC-PDA method; format: physicochemical; conditions: read-out: Stability; summary of the method: as §2
[21] = Stability assessed as free base release at pH 6 after 1 hr by HPLC-PDA method; format: physicochemical; conditions: pH 6, 1 h; summary of the method: as §2
[22] = Stability assessed as compound peak area at pH 5 after 1 hr by HPLC-PDA method; format: physicochemical; conditions: read-out: Stability; summary of the method: as §2
[23] = Stability assessed as free base release at pH 6 after 24 hr by HPLC-PDA method; format: physicochemical; conditions: pH 6, 24 h; summary of the method: as §2
[24] = Stability assessed as compound peak area at pH 7 after 1 hr by HPLC-PDA method; format: physicochemical; conditions: read-out: Stability; summary of the method: as §2
[25] = Stability assessed as compound peak area at pH 5 after 24 hrs by HPLC-PDA method; format: physicochemical; conditions: read-out: Stability; summary of the method: as §2
[26] = Stability assessed as compound peak area at pH 3 after 24 hrs by HPLC-PDA method; format: physicochemical; conditions: read-out: Stability; summary of the method: as §2
[27] = Stability assessed as compound peak area at pH 4 after 1 hr by HPLC-PDA method; format: physicochemical; conditions: read-out: Stability; summary of the method: as §2
[28] = Stability assessed as compound peak area at pH 6 after 24 hrs by HPLC-PDA method; format: physicochemical; conditions: read-out: Stability; summary of the method: as §2

SMILES: COc1cccc(OC)c1CNc1ncnc2c1ncn2C1CCCCO1 (stereo not drawn)
pIC50 [1]: < 4.00
pIC50 [2]: < 4.00
Activity [3]: 14%
Activity [4]: 57%
pIC50 [5]: 4.99
Activity [6]: 13%

SMILES: COc1ccccc1CNc1ncnc2c1ncn2C1CCCCO1 (stereo not drawn)
pIC50 [1]: < 4.00
Activity [7]: 93%
pIC50 [2]: < 4.00
Activity [3]: 104%
pIC50 [5]: 4.01
Activity [6]: 84%

SMILES: COc1ccc(CNc2ncnc3c2ncn3C2CCCCO2)c(OC)c1 (stereo not drawn)
pIC50 [1]: < 4.60
pIC50 [2]: < 4.60
Activity [3]: 25%
pIC50 [5]: < 4.60
Activity [6]: 9%

SMILES: COc1ccc(OC)c(CNc2ncnc3c2ncn3C2CCCCO2)c1 (stereo not drawn)
pIC50 [1]: < 4.00
pIC50 [2]: 4.60
Activity [8]: 42%
Activity [3]: 19%
pIC50 [5]: 4.78
Activity [6]: 28%

SMILES: c1ccc(CNc2ncnc3c2ncn3C2CCCCO2)cc1 (stereo not drawn)
pIC50 [1]: < 4.00
Activity [7]: 102%
pIC50 [2]: < 4.00
Activity [3]: 104%
pIC50 [5]: < 4.00
Activity [6]: 114%

SMILES: Oc1ccc(CNc2ncnc3c2ncn3C2CCCCO2)cc1 (stereo not drawn)
pIC50 [1]: < 4.00
pIC50 [2]: < 4.00
Activity [8]: 20%
Activity [3]: 4%
pIC50 [5]: < 4.00
Activity [6]: 34%

SMILES: COc1cccc(CNc2ncnc3c2ncn3C2CCCCO2)c1 (stereo not drawn)
pIC50 [1]: < 4.00
Activity [7]: 90%
pIC50 [2]: 4.01
Activity [3]: 72%
pIC50 [5]: 4.21
Activity [6]: 76%

SMILES: COc1cccc(CNc2ncnc3c2ncn3C2CCCCO2)c1O (stereo not drawn)
pIC50 [1]: < 4.00
pIC50 [2]: < 4.00
Activity [4]: 12%
pIC50 [5]: < 4.00
Activity [6]: 18%

remaining at 24 h [9]: 99.7%
Activity [10]: 99.7%
Activity [11]: 0.3%
Activity [12]: 36.2%
Activity [13]: 0.5%
Activity [14]: 62.5%
Activity [15]: 9.2%
Activity [16]: 2.8%
remaining at 1 h [17]: 63.8%
remaining at 24 h [18]: 37.5%
Activity [19]: 0.3%
remaining at 1 h [20]: 99.6%
Activity [21]: 0.4%
remaining at 1 h [22]: 99.5%
Activity [23]: 0.6%
remaining at 1 h [24]: 99.7%
remaining at 24 h [25]: 90.8%
remaining at 24 h [26]: 0.3%
remaining at 1 h [27]: 97.2%
remaining at 24 h [28]: 99.4%
SMILES: Oc1cccc(CNc2ncnc3c2ncn3C2CCCO2)c1 (stereo not drawn)
pIC50 [1]: < 4.00
Activity [7]: 87%
pIC50 [2]: < 4.00
Activity [3]: 131%
pIC50 [5]: < 4.00
Activity [6]: 82%

SMILES: COc1cc(OC)c(OC)cc1CNc1ncnc2c1ncn2C1CCCCO1 (stereo not drawn)
pIC50 [1]: < 4.00
pIC50 [2]: < 4.00
Activity [4]: 11%
pIC50 [5]: < 4.00
Activity [6]: 3%

SMILES: COc1cc(CNc2ncnc3c2ncn3C2CCCO2)cc(OC)c1 (stereo not drawn)
pIC50 [1]: < 4.00
pIC50 [2]: < 4.00
Activity [3]: 8%
Activity [4]: 14%
pIC50 [5]: < 4.00
Activity [6]: 18%

SMILES: COc1cc(CNc2ncnc3c2ncn3C2CCCO2)ccc1O (stereo not drawn)
pIC50 [1]: < 4.00
pIC50 [2]: < 4.00
Activity [3]: 4%
Activity [4]: 13%
pIC50 [5]: < 4.00
Activity [6]: 17%

SMILES: COc1ccc(CNc2ncnc3c2ncn3C2CCCO2)c(OC)c1OC (stereo not drawn)
pIC50 [1]: < 4.00
pIC50 [2]: < 4.00
Activity [3]: 9%
Activity [4]: 7%
pIC50 [5]: < 4.00
Activity [6]: 15%

SMILES: COc1ccc(OC)c(CNc2ncnc3c2ncn3C2CCCO2)c1 (stereo not drawn)
pIC50 [1]: < 4.30
pIC50 [2]: < 4.30
Activity [8]: 61%
Activity [3]: 41%
pIC50 [5]: < 4.30
Activity [6]: 41%

SMILES: COc1cc(OC)c(OC)cc1CNc1ncnc2c1ncn2C1CCCO1 (stereo not drawn)
pIC50 [1]: < 4.00
pIC50 [2]: < 4.00
Activity [3]: 9%
Activity [4]: 14%
pIC50 [5]: < 4.00
Activity [6]: 14%

SMILES: COc1cc(CNc2ncnc3c2ncn3C2CCCO2)cc(OC)c1OC (stereo not drawn)
pIC50 [1]: < 4.00
pIC50 [2]: < 4.00
Activity [3]: 10%
Activity [4]: 4%
pIC50 [5]: < 4.00
Activity [6]: 17%

SMILES: COc1cc(CNc2ncnc3c2ncn3C2CCCCO2)cc(OC)c1 (stereo not drawn)
pIC50 [1]: < 4.00
pIC50 [2]: < 4.00
Activity [3]: 7%
pIC50 [5]: < 4.00
Activity [6]: 9%

Source: ChEMBL document CHEMBL1153925, “Synthesis, characterization and biological activity of ring-substituted 6-benzylamino-9-tetrahydropyran-2-yl and 9-tetrahydrofuran-2-ylpurine derivatives” (Bioorg Med Chem, 2009)
